In ChEMBL document CHEMBL1142436, “Design and synthesis of 4-substituted indolo[3,2-e][1,2,3]triazolo[1,5-a]pyrimidine derivatives with antitumor activity” (2008):

Key:
Type in all cases: functional
CCRF-CEM = test: Growth inhibition of human CCRF-CEM cells after 48 hrs
Procedure, shortened: (§1)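 NCI ~60-line screen. Cells were grown in RPMI 1640 with 5% FBS and 2 mM L-glutamine and plated at 5000–40000 cells/well. After a 24 h preincubation, five drug concentrations from DMSO stocks were added for 48 h at 37 °C. Cells were TCA-fixed, stained with SRB and read at 515 nm. GI50 was taken from time-zero and control absorbances and reported as pGI50.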

MOLT-4 = test: Growth inhibition of human MOLT4 cells after 48 hrs; conditions: MOLT-4, 48 h; procedure, shortened: as §1
[1] = Growth inhibition of human HS578T cells after 48 hrs; conditions: Hs-578T; procedure, shortened: as §1
T47D = test: Growth inhibition of human T47D cells after 48 hrs
Procedure, shortened: (§2)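 NCI 60-line screen: cells in RPMI 1640 with 5% FBS and 2 mM L-glutamine, plated at 5000–40000 cells/well, grown 24 h (37 °C, 5% CO₂), then exposed to five 10-fold or ½-log dilutions (DMSO stock) for 48 h. Fixed with TCA (final 10% for adherent cells, 16% for suspension cells), then SRB stained with absorbance at 515 nm. GI50 from percentage growth relative to time-zero and control wells.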

RPMI-8226 = test: Growth inhibition of human RPMI8226 cells after 48 hrs; conditions: RPMI-8226, 48 h; procedure, shortened: as §1
EKVX = test: Growth inhibition of human EKVX cells after 48 hrs; procedure, shortened: as §1
HOP-62 = test: Growth inhibition of human HOP62 cells after 48 hrs; conditions: HOP-62, 48 h; procedure, shortened: as §1
NCI-H23 = test: Growth inhibition of human NCI-H23 cells after 48 hrs; conditions: Homo sapiens, NCI-H23, 48 h; procedure, shortened: as §1
NCI-H322M = test: Growth inhibition of human NCI-H322M cells after 48 hrs; procedure, shortened: as §1
NCI-H460 = test: Growth inhibition of human NCI-H460 cells after 48 hrs; conditions: NCI-H460, 48 h; procedure, shortened: as §1
NCI-H522 = test: Growth inhibition of human NCI-H522 cells after 48 hrs; conditions: NCI-H522, 48 h, read-out: pTGI (converted); procedure, shortened: as §1
COLO 205 = test: Growth inhibition of human COLO205 cells after 48 hrs; conditions: COLO 205, 48 h; procedure, shortened: as §1
HCC 2998 = test: Growth inhibition of human HCC2998 cells after 48 hrs; conditions: HCC 2998, 48 h; procedure, shortened: as §1
HCT-116 = test: Growth inhibition of human HCT116 cells after 48 hrs; conditions: HCT-116, 48 h; procedure, shortened: as §1
KM12 = test: Growth inhibition of human KM12 cells after 48 hrs; conditions: KM12, 48 h; procedure, shortened: as §1
SW-620 = test: Growth inhibition of human SW620 cells after 48 hrs; conditions: SW-620, 48 h; procedure, shortened: as §2
SF-268 = test: Growth inhibition of human SF268 cells after 48 hrs; conditions: SF-268, 48 h; procedure, shortened: as §1
SF-539 = test: Growth inhibition of human SF539 cells after 48 hrs; conditions: SF-539, 48 h; procedure, shortened: as §1
SNB-19 = test: Growth inhibition of human SNB19 cells after 48 hrs; conditions: SNB-19, 48 h; procedure, shortened: as §2
SNB-75 = test: Growth inhibition of human SNB75 cells after 48 hrs; conditions: SNB-75, 48 h; procedure, shortened: as §2
U-251 = test: Growth inhibition of human U251 cells after 48 hrs; conditions: U-251, 48 h; procedure, shortened: as §2
Malme-3M = test: Growth inhibition of human MALME3M cells after 48 hrs; procedure, shortened: as §1
M14 = test: Growth inhibition of human M14 cells after 48 hrs; conditions: M14, 48 h; procedure, shortened: as §1
SK-MEL-28 = test: Growth inhibition of human SK-MEL28 cells after 48 hrs; conditions: SK-MEL-28, 48 h; procedure, shortened: as §1
SK-MEL-5 = test: Growth inhibition of human SK-MEL5 cells after 48 hrs; conditions: SK-MEL-5, 48 h; procedure, shortened: as §1
IGROV-1 = test: Growth inhibition of human IGROV1 cells after 48 hrs; conditions: IGROV-1, 48 h; procedure, shortened: as §1
OVCAR-3 = test: Growth inhibition of human OVCAR-3 cells after 48 hrs; conditions: OVCAR-3, 48 h; procedure, shortened: as §1
OVCAR-4 = test: Growth inhibition of human OVCAR4 cells after 48 hrs; conditions: OVCAR-4, 48 h; procedure, shortened: as §1
OVCAR-8 = test: Growth inhibition of human OVCAR8 cells after 48 hrs; conditions: OVCAR-8, 48 h; procedure, shortened: as §1
A498 = test: Growth inhibition of human A498 cells after 48 hrs; conditions: A498, 48 h; procedure, shortened: as §1
ACHN = test: Growth inhibition of human ACHN cells after 48 hrs; procedure, shortened: as §1
RXF 393 = test: Growth inhibition of human RXF393 cells after 48 hrs; conditions: RXF 393, 48 h; procedure, shortened: as §1
DU-145 = test: Growth inhibition of human DU145 cells after 48 hrs; conditions: DU-145, 48 h; procedure, shortened: as §1
MCF7 = test: Growth inhibition of human MCF7 cells after 48 hrs; conditions: MCF7, 48 h; procedure, shortened: as §1

CCCCN(CCCC)CCCn1c(=O)c2c3ccccc3n(C)c2n2nnc(-c3ccccc3)c12
GI50 (CCRF-CEM): 4.17 µM | TGI (CCRF-CEM; read-out: pTGI (converted)): 91.2 µM | GI50 (MOLT-4): 13.8 µM | TGI (MOLT-4; read-out: pTGI (converted)): > 100 µM | GI50 [1]: 38.9 µM | TGI ([1]; read-out: pTGI (converted)): > 100 µM | GI50 (T47D): 55 µM | TGI (T47D; read-out: pTGI (converted)): > 100 µM | GI50 (RPMI-8226): 6.03 µM | TGI (RPMI-8226; read-out: pTGI (converted)): 49 µM | GI50 (EKVX): 56.2 µM | TGI (EKVX; read-out: pTGI (converted)): > 100 µM | GI50 (HOP-62): 30.9 µM | TGI (HOP-62; read-out: pTGI (converted)): > 100 µM | CC50 (NCI-H23; read-out: Log LC50 (the source's name) (converted)): 12.9 µM | TGI (NCI-H23; read-out: pTGI (converted)): 63.1 µM | GI50 (NCI-H322M): 28.8 µM | TGI (NCI-H322M; read-out: pTGI (converted)): > 100 µM | GI50 (NCI-H460): 40.7 µM | TGI (NCI-H460; read-out: pTGI (converted)): > 100 µM | TGI (NCI-H522): 10.7 µM | GI50 (COLO 205): 5.01 µM | TGI (COLO 205; read-out: pTGI (converted)): 63.1 µM | GI50 (HCC 2998): 20.4 µM | TGI (HCC 2998; read-out: pTGI (converted)): > 100 µM | GI50 (HCT-116): 18.6 µM | TGI (HCT-116; read-out: pTGI (converted)): > 100 µM | GI50 (KM12): 33.9 µM | TGI (KM12; read-out: pTGI (converted)): > 100 µM | GI50 (SW-620): 26.3 µM | TGI (SW-620; read-out: pTGI (converted)): > 100 µM | GI50 (SF-268): > 100 µM | TGI (SF-268; read-out: pTGI (converted)): > 100 µM | GI50 (SF-539): 66.1 µM | TGI (SF-539; read-out: pTGI (converted)): > 100 µM | GI50 (SNB-19): > 100 µM | TGI (SNB-19; read-out: pTGI (converted)): > 100 µM | GI50 (SNB-75): 15.1 µM | TGI (SNB-75; read-out: pTGI (converted)): 56.2 µM | GI50 (U-251): 33.1 µM | TGI (U-251; read-out: pTGI (converted)): > 100 µM | GI50 (Malme-3M): 28.2 µM | TGI (Malme-3M; read-out: pTGI (converted)): 89.1 µM | GI50 (M14): 21.4 µM | TGI (M14; read-out: pTGI (converted)): > 100 µM | GI50 (SK-MEL-28): > 100 µM | TGI (SK-MEL-28; read-out: pTGI (converted)): > 100 µM | GI50 (SK-MEL-5): 31.6 µM | TGI (SK-MEL-5; read-out: pTGI (converted)): > 100 µM | LC50 (IGROV-1): > 50.1 µM | GI50 (OVCAR-3): 49 µM | TGI (OVCAR-3; read-out: pTGI (converted)): > 100 µM | GI50 (OVCAR-4): 17.4 µM | TGI (OVCAR-4; read-out: pTGI (converted)): 83.2 µM | GI50 (OVCAR-8): 39.8 µM | TGI (OVCAR-8; read-out: pTGI (converted)): > 100 µM | GI50 (A498): 42.7 µM | TGI (A498; read-out: pTGI (converted)): > 100 µM | GI50 (ACHN): 34.7 µM | TGI (ACHN; read-out: pTGI (converted)): > 100 µM | GI50 (RXF 393): 14.1 µM | TGI (RXF 393; read-out: pTGI (converted)): 42.7 µM | GI50 (DU-145): 47.9 µM | TGI (DU-145; read-out: pTGI (converted)): > 100 µM | GI50 (MCF7): 37.2 µM | TGI (MCF7; read-out: pTGI (converted)): > 100 µM
